Measured values reported in ChEMBL document CHEMBL3044709, “Antimicrobial furostanol saponins from the seeds of Capsicum annuum L. var. acuminatum” (2002).
Values after ≈ are worked out from the molar mass of the structure shown.

Columns and labels:
Format in all cases: functional
Saccharomyces cerevisiae [1] = assay: Antimicrobial activity against Saccharomyces cerevisiae Diproval 8167 after 48 hr by agar dilution method; settings: Diproval 8167, 48 h
Outline: (§1)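 Yeast peptone dextrose agar plates, each holding a 2-fold serial dilution of sample (0.5 mL into 9.5 mL medium). Yeast streaked onto the plates and incubated at 28 °C, read at 36 and 48 h. MIC is the lowest concentration tested showing no growth.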

Aspergillus niger = assay: Antimicrobial activity against Aspergillus niger ATCC 1040 after 48 hr by agar dilution method; settings: ATCC 1040, 48 h
Outline: (§2)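 Fungi tested by agar dilution in malt agar. Serial 2-fold sample dilutions (0.5 mL) were mixed with 9.5 mL medium and plated, then streaked with the organism. Incubation at 28 °C for 36 and 48 h. MIC is the lowest tested concentration without growth.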

Stutzerimonas stutzeri = assay: Antimicrobial activity against Pseudomonas stutzeri ATCC 962 after 48 hr by agar dilution method; settings: ATCC 962, 48 h
Outline: (§3)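 Agar dilution on standard plate count agar: 0.5 mL of a 2-fold serial dilution of sample mixed into 9.5 mL medium, poured into Petri dishes, organism streaked on the surface. Incubated at 28 °C (36 and 48 h). MIC is the lowest tested concentration with no visible growth.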

Hanseniaspora uvarum [2] = assay: Antimicrobial activity against Hanseniaspora uvarum AP23 after 48 hr by agar dilution method; settings: Distaam AP23, 48 h; outline: as §1
Bacillus licheniformis = assay: Antimicrobial activity against Bacillus licheniformis DSM 13=ATCC 14580 after 48 hr by agar dilution method; settings: DSM 13 = ATCC 14580, 48 h; outline: as §3
Aspergillus fumigatus = assay: Antimicrobial activity against Aspergillus fumigatus ATCC 1028 after 48 hr by agar dilution method; settings: ATCC 1028, 48 h; outline: as §2
Bacillus cereus = assay: Antimicrobial activity against Bacillus cereus DSM 345 after 48 hr by agar dilution method; settings: DSM 345, 48 h; outline: as §3
Hanseniaspora uvarum [3] = assay: Antimicrobial activity against Hanseniaspora uvarum CBS 314 after 48 hr by agar dilution method; settings: CBS 314, 48 h; outline: as §1
Staphylococcus aureus = assay: Antimicrobial activity against Staphylococcus aureus subsp. aureus DSM 346 after 48 hr by agar dilution method; settings: DSM 346, 48 h; outline: as §3
Saccharomyces cerevisiae [4] = assay: Antimicrobial activity against Saccharomyces cerevisiae Diproval 404 after 48 hr by agar dilution method; settings: Diproval 404, 48 h; outline: as §1
Saccharomycodes ludwigii = assay: Antimicrobial activity against Saccharomycodes ludwigii Diproval 120 after 48 hr by agar dilution method; settings: Diproval 120, 48 h; outline: as §1
Micrococcus luteus = assay: Antimicrobial activity against Micrococcus luteus DSM 348 after 48 hr by agar dilution method; settings: DSM 348, 48 h; outline: as §3
Bacillus subtilis = assay: Antimicrobial activity against Bacillus subtilis DSM 345 after 48 hr by agar dilution method; settings: DSM 345, 48 h; outline: as §3
[5] = system: Hanseniaspora guilliermondii; assay: Antimicrobial activity against Hanseniaspora guilliermondii CBS 465 after 48 hr by agar dilution method; settings: CBS 465, 48 h; outline: as §1
Hanseniaspora osmophila = assay: Antimicrobial activity against Hanseniaspora osmophila CBS 313 after 48 hr by agar dilution method; settings: CBS 313, 48 h; outline: as §1
Trichoderma viride = assay: Antimicrobial activity against Hypocrea rufa ATCC 28020 after 48 hr by agar dilution method; settings: ATCC 28020, 48 h; outline: as §2
Penicillium expansum = assay: Antimicrobial activity against Penicillium expansum ATCC 7861 after 48 hr by agar dilution method; settings: ATCC 7861, 48 h; outline: as §2
Enterococcus faecalis = assay: Antimicrobial activity against Enterococcus faecalis DSM 2570 after 48 hr by agar dilution method; settings: DSM 2570, 48 h; outline: as §3
[6] = system: Lacticaseibacillus rhamnosus; assay: Antimicrobial activity against Lactobacillus rhamnosus DSM 20021 after 48 hr by agar dilution method; settings: DSM 20021, 48 h; outline: as §3
[7] = system: Schizosaccharomyces pombe; assay: Antimicrobial activity against Schizosaccharomyces pombe Diproval 106 after 48 hr by agar dilution method; settings: Diproval 106, 48 h; outline: as §1
Rhizopus arrhizus = assay: Antimicrobial activity against Rhizopus oryzae ATCC 56536 after 48 hr by agar dilution method; settings: ATCC 56536, 48 h; outline: as §2
Setophoma terrestris = assay: Antimicrobial activity against Setophoma terrestris ATCC 11321 after 48 hr by agar dilution method; settings: ATCC 11321, 48 h; outline: as §2
Candida albicans = assay: Antimicrobial activity against Candida albicans CBS 562 after 48 hr by agar dilution method; settings: CBS 562, 48 h; outline: as §1
Saccharomyces cerevisiae [8] = assay: Antimicrobial activity against Saccharomyces cerevisiae Diproval 2439 after 48 hr by agar dilution method; settings: Diproval 2439, 48 h; outline: as §1
Escherichia coli [9] = assay: Antimicrobial activity against Escherichia coli ATCC 35346 after 48 hr by agar dilution method; settings: ATCC 35346, 48 h; outline: as §3
Lacticaseibacillus casei = assay: Antimicrobial activity against Lactobacillus casei DSM 20011 after 48 hr by agar dilution method; settings: DSM 20011, 48 h; outline: as §3
[10] = system: Limosilactobacillus fermentum; assay: Antimicrobial activity against Lactobacillus fermentum DSM 20052 after 48 hr by agar dilution method; settings: DSM 20052, 48 h; outline: as §3
[11] = system: Lactiplantibacillus plantarum; assay: Antimicrobial activity against Lactobacillus plantarum DSM 20174 after 48 hr by agar dilution method; settings: DSM 20174, 48 h; outline: as §3
Saccharomyces cerevisiae [12] = assay: Antimicrobial activity against Saccharomyces cerevisiae Diproval 7070 after 48 hr by agar dilution method; settings: Diproval 7070, 48 h; outline: as §1
Escherichia coli [13] = assay: Antimicrobial activity against Escherichia coli DSM 682 after 48 hr by agar dilution method; settings: DSM 682, 48 h; outline: as §3
Pseudomonas aeruginosa = assay: Antimicrobial activity against Pseudomonas aeruginosa DSM 1117 after 48 hr by agar dilution method; settings: DSM 1117, 48 h; outline: as §3
Saccharomyces cerevisiae [14] = assay: Antimicrobial activity against Saccharomyces cerevisiae Diproval 6073 after 48 hr by agar dilution method; settings: Diproval 6073, 48 h; outline: as §1
Hanseniaspora vineae = assay: Antimicrobial activity against Hanseniaspora vineae CBS 2171 after 48 hr by agar dilution method; settings: CBS 2171, 48 h; outline: as §1
Aspergillus flavus = assay: Antimicrobial activity against Aspergillus flavus ATCC 11655 after 48 hr by agar dilution method; settings: ATCC 11655, 48 h; outline: as §2
[15] = system: Staphylococcus epidermidis; assay: Antimicrobial activity against Staphylococcus epidermidis DSM 1798 after 48 hr by agar dilution method; settings: DSM 1798, 48 h; outline: as §3
Saccharomyces cerevisiae [16] = assay: Antimicrobial activity against Saccharomyces cerevisiae Diproval 9109 after 48 hr by agar dilution method; settings: Diproval 9109, 48 h; outline: as §1

SMILES	MIC (Saccharomyces cerevisiae [1]) [µg/mL]	MIC (Aspergillus niger) [µg/mL]	MIC (Stutzerimonas stutzeri) [µg/mL]	MIC (Hanseniaspora uvarum [2]) [µg/mL]	MIC (Bacillus licheniformis) [µg/mL]	MIC (Aspergillus fumigatus) [µg/mL]	MIC (Bacillus cereus) [µg/mL]	MIC (Hanseniaspora uvarum [3]) [µg/mL]	MIC (Staphylococcus aureus) [µg/mL]	MIC (Saccharomyces cerevisiae [4]) [µg/mL]	MIC (Saccharomycodes ludwigii) [µg/mL]	MIC (Micrococcus luteus) [µg/mL]	MIC (Bacillus subtilis) [µg/mL]	MIC [5] [µg/mL]	MIC (Hanseniaspora osmophila) [µg/mL]	MIC (Trichoderma viride) [µg/mL]	MIC (Penicillium expansum) [µg/mL]	MIC (Enterococcus faecalis) [µg/mL]	MIC [6] [µg/mL]	MIC [7] [µg/mL]	also measured
C=C(CCC1(OC)O[C@H]2C[C@H]3[C@@H]4CC[C@H]5C[C@@H](O[C@@H]6O[C@H](CO)[C@H](O[C@@H]7O[C@H](CO)[C@@H](O)[C@H](O[C@@H]8O[C@H](CO)[C@@H](O)[C@H](O)[C@H]8O)[C@H]7O[C@@H]7O[C@H](CO)[C@@H](O)[C@H](O[C@@H]8O[C@H](CO)[C@@H](O)[C@H](O)[C@H]8O)[C@H]7O)[C@H](O)[C@H]6O)[C@H](O)C[C@]5(C)[C@H]4CC[C@]3(C)[C@H]2[C@@H]1C)CO[C@@H]1O[C@H](CO)[C@@H](O)[C@H](O)[C@H]1O (some centres not stated) [Capsicoside E]	50 (≈ 34.8 µM)	> 1000	> 1000	25 (≈ 17.4 µM)	> 1000	> 1000	1000 (≈ 697 µM)	25 (≈ 17.4 µM)	> 1000	50 (≈ 34.8 µM)	50 (≈ 34.8 µM)	> 1000	> 1000	50 (≈ 34.8 µM)	100 (≈ 69.7 µM)	500 (≈ 348 µM)	1000 (≈ 697 µM)	> 1000	1000 (≈ 697 µM)	100 (≈ 69.7 µM)	MIC (Rhizopus arrhizus): 125 µg/mL (≈ 87.1 µM); MIC (Setophoma terrestris): 125 µg/mL (≈ 87.1 µM); MIC (Candida albicans): 25 µg/mL (≈ 17.4 µM); MIC (Saccharomyces cerevisiae [8]): 50 µg/mL (≈ 34.8 µM); MIC (Escherichia coli [9]): 1000 µg/mL (≈ 697 µM); MIC (Lacticaseibacillus casei): 1000 µg/mL (≈ 697 µM); MIC [10]: 1000 µg/mL (≈ 697 µM); MIC [11]: 1000 µg/mL (≈ 697 µM); MIC (Saccharomyces cerevisiae [12]): 50 µg/mL (≈ 34.8 µM); MIC (Escherichia coli [13]): 1000 µg/mL (≈ 697 µM); MIC (Pseudomonas aeruginosa): > 1000 µg/mL; MIC (Saccharomyces cerevisiae [14]): 50 µg/mL (≈ 34.8 µM); MIC (Hanseniaspora vineae): 50 µg/mL (≈ 34.8 µM); MIC (Aspergillus flavus): > 1000 µg/mL; MIC [15]: > 1000 µg/mL; MIC (Saccharomyces cerevisiae [16]): 50 µg/mL (≈ 34.8 µM)
COC1(CC[C@@H](C)CO[C@@H]2O[C@H](CO)[C@@H](O)[C@H](O)[C@H]2O)O[C@H]2C[C@H]3[C@@H]4CC[C@H]5C[C@@H](O[C@@H]6O[C@H](CO)[C@H](O[C@@H]7O[C@H](CO)[C@@H](O)[C@H](O[C@@H]8O[C@H](CO)[C@@H](O)[C@H](O)[C@H]8O)[C@H]7O[C@@H]7O[C@H](CO)[C@@H](O)[C@H](O[C@@H]8O[C@H](CO)[C@@H](O)[C@H](O)[C@H]8O)[C@H]7O)[C@H](O)[C@H]6O)CC[C@]5(C)[C@H]4CC[C@]3(C)[C@H]2[C@@H]1C (some centres not stated) [22-O-METHYLCAPSICOSIDE G]	25 (≈ 17.6 µM)	> 1000	> 1000	12.5 (≈ 8.79 µM)	> 1000	> 1000	1000 (≈ 703 µM)	12.5 (≈ 8.79 µM)	> 1000	25 (≈ 17.6 µM)	12.5 (≈ 8.79 µM)	> 1000	> 1000	12.5 (≈ 8.79 µM)	25 (≈ 17.6 µM)	250 (≈ 176 µM)	500 (≈ 352 µM)	> 1000	1000 (≈ 703 µM)	25 (≈ 17.6 µM)	MIC (Rhizopus arrhizus): 125 µg/mL (≈ 87.9 µM); MIC (Setophoma terrestris): 250 µg/mL (≈ 176 µM); MIC (Candida albicans): 25 µg/mL (≈ 17.6 µM); MIC (Saccharomyces cerevisiae [8]): 25 µg/mL (≈ 17.6 µM); MIC (Escherichia coli [9]): 1000 µg/mL (≈ 703 µM); MIC (Lacticaseibacillus casei): 1000 µg/mL (≈ 703 µM); MIC [10]: 1000 µg/mL (≈ 703 µM); MIC [11]: 1000 µg/mL (≈ 703 µM); MIC (Saccharomyces cerevisiae [12]): 25 µg/mL (≈ 17.6 µM); MIC (Escherichia coli [13]): 1000 µg/mL (≈ 703 µM); MIC (Pseudomonas aeruginosa): > 1000 µg/mL; MIC (Saccharomyces cerevisiae [14]): 25 µg/mL (≈ 17.6 µM); MIC (Hanseniaspora vineae): 12.5 µg/mL (≈ 8.79 µM); MIC (Aspergillus flavus): > 1000 µg/mL; MIC [15]: > 1000 µg/mL; MIC (Saccharomyces cerevisiae [16]): 25 µg/mL (≈ 17.6 µM)
